Assay outcomes from PubChem BioAssay.
Sampled rows, rich in hits. Any-hit rate of the full collection: about 2.3%.
TRPC4 block – inhibitors of mouse TRPC4 channel; AID 2247; B-score at 10 µM; actives 0.39% (n = 300,000); HEK293 TRPC4beta/mu-opioid, DAMGO-evoked Fluo4 calcium flux; active compounds read low; Q9QUQ5;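 active = B-score over 3 SD under the library average, no early fluorescence shift, positive overall ratio signal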
Target sequence (Q9QUQ5 whole entry, looked up): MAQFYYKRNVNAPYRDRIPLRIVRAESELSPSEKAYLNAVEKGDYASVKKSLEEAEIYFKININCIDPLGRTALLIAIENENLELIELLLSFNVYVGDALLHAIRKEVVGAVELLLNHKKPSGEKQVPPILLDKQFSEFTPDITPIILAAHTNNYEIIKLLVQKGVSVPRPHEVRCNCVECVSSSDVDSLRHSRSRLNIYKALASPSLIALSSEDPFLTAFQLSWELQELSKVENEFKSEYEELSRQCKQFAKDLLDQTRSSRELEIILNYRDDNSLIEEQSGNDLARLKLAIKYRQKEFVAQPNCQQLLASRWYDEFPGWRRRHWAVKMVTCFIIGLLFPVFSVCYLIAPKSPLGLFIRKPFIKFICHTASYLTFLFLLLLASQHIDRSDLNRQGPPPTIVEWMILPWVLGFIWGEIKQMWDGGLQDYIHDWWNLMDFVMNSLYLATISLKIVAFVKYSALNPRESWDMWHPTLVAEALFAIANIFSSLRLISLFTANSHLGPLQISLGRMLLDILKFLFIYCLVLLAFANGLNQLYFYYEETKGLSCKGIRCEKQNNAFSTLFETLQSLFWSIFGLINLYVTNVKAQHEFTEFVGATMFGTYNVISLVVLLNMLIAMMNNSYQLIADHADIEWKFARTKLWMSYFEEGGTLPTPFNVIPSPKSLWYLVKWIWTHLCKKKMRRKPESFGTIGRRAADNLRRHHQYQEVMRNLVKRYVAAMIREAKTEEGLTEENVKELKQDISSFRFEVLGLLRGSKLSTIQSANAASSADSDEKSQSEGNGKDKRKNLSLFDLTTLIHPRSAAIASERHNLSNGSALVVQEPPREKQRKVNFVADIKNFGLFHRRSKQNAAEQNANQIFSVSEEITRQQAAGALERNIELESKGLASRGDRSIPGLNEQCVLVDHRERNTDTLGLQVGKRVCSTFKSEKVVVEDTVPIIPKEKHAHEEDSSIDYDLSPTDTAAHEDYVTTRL
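Assay system: HEK293 cells with stable TRPC4beta plus mu-opioid receptor expression; Probe or stimulus: DAMGO in two steps, submaximal then maximal; Dosing: single-point compound dosing; Measured by: Fluo4 calcium-dye fluorescence, kinetic read; Read-out basis: B score from integrated Fluo4 fluorescence ratio.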
TRPC6 activator – activates the mouse TRPC6 cation channel; B-score at 10 µM; AID 2550; HEK293-TRPC6 membrane potential dye fluorescence; active compounds read high; actives 0.13% (n = 310,000);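 active = B-score of the integrated fluorescence ratio above library mean plus 3 SD, and starting fluorescence ratio within library mean plus 5 SD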;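 also: higher score means more depolarization so channel activation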
TRPC4 PAM – TRPC4 (mouse) allosteric potentiation; Q9QUQ5; HEK293 TRPC4beta/mu-opioid, DAMGO EC20, Fluo-4 Ca2+ flux; active compounds read high; B-score at 10 µM; actives 0.42% (n = 310,000);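 active = B-score of calcium response area above 5 SD of library B-scores, with initial fluorescence ratio within 5 SD of library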;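 also: B-score of integrated fluorescence ratio over time as area under calcium response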
TRPC6 inh – mouse TRPC6 channel inhibition. actives 1.1% (n = 310,000). AID 2553. HEK293-TRPC6, membrane potential dye, ACh-evoked depolarization; active compounds read low. Q61143. B-score at 10 µM;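 active = B-score under library mean minus 3 SD, initial fluorescence not abnormally high, positive integrated signal ratio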;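 also: B-score derived from integrated fluorescence ratio over the kinetic read; more negative B-score means stronger inhibition of depolarization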
TRPC4 act – TRPC4 (mouse) channel activation; HEK293 TRPC4beta/mu-opioid, Fluo4 calcium fluorescence; active compounds read high; B-score at 10 µM; actives 0.49% (n = 310,000); AID 2237;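 active = B-score above 5 SD of library B-scores, and initial fluorescence ratio not above library mean plus 5 SD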;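 also: positive B-score marks a calcium rise read as TRPC4 activation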
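Material: HEK293 stable line with TRPC4beta plus mu-opioid receptor; technique: Fluo4 calcium-sensitive dye fluorescence, kinetic, 1 Hz baseline; timing: Fluo4 dye loading 45 min at room temperature, 110 s recording; controls: assay buffer as low control, maximal DAMGO as high control; read-out: integrated baseline-normalised fluorescence ratio, converted to per-well B score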
TRPC4 spec 2 – second check of whether TRPC6 inhibitors also affect mouse TRPC4; shares compounds with TRPC6 inh; HEK293 TRPC4/MOR, membrane potential dye fluorescence; channel activated by saturating DAMGO dose; inhibition, % at 10 µM; actives 42% (n = 920);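 active = compounds whose fluorescence signal differed from control wells by over 3 SD, either direction, in both duplicate plates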
TRPC4 spec – tests whether TRPC6 inhibitors also affect mouse TRPC4 | shares compounds with TRPC6 inh | HEK293 TRPC4/mu-opioid, membrane potential fluorescence | activity change, negative = inhibition, % at 10 µM | actives 61% (n = 920) | AID 2777;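 active = rise or fall in signal beyond 3 SD of buffer-only wells in both replicate plates, either sign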;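 also: integrated kinetic ratio of fluorescence range over baseline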
HEK293 MPD ctr 2-1 – second check of TRPC6 inhibitor effects in parental HEK293 cells; shares compounds with TRPC6 inh; parental HEK293 membrane potential dye fluorescence; maximal acetylcholine challenge after compound addition; signal change vs control, % at 10 µM; actives 31% (n = 920); AID 2779;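 active = membrane potential signal moving either way by over 3 SD of the maximum-effect control, in both duplicate plates, meaning non-specific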
HEK293 MPD ctr-1 – counter-screen for TRPC6 inhibitors: effect in parental HEK293 cells | actives 60% (n = 920) | membrane potential signal change, % at 10 µM | parental HEK293 membrane potential dye fluorescence | shares compounds with TRPC6 inh;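 active = membrane potential signal shifting up or down by more than 3 SD of buffer-only wells, on both duplicate plates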
HEK293 MPD ctr-2 – checks TRPC6 modulator effects in parental HEK293 cells; shares compounds with TRPC6 inh; membrane potential dye fluorescence; membrane potential signal change, % at 10 µM; actives 51% (n = 2,400); AID 488924;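 active = membrane potential signal moves up or down beyond 5 SD from buffer-only wells, on both duplicate plates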
HEK293 MPD ctr 2-2 – second check of TRPC6 modulator effects in parental HEK293 cells; shares compounds with TRPC6 inh; membrane potential dye fluorescence; after compound, maximal acetylcholine stimulation; inhibition, % at 10 µM; actives 14% (n = 2,400);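 active = membrane potential signal drops by more than 5 SD from the mean control signal, in both duplicate plates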;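 also: plate controls were acetylcholine ECmax control wells for no effect and buffer only wells for full effect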
TRPC4 ctr mod – selectivity of TRPC6 modulators against mouse TRPC4. shares compounds with TRPC6 inh. actives 69% (n = 2,400). HEK293 TRPC4/mu-opioid, membrane potential fluorescence. percent change from control (negative = decrease, positive = increase), % at 10 µM;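 active = membrane potential signal moved up or down beyond 5 SD of buffer control wells, in both duplicate plates, actives on both sides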;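 also: plate controls were assay buffer wells for no effect and DAMGO maximal-effect wells for full effect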
TRPC4 ctr inh 2 – mouse TRPC4 off-target activity of TRPC6 modulators, second screen; inhibition, % at 10 µM; AID 488928; shares compounds with TRPC6 inh; HEK293 TRPC4/mu-opioid, membrane potential dye fluorescence; stimulated with maximal-effect DAMGO; actives 55% (n = 2,400);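 active = drop in membrane potential signal beyond 5 SD of the control wells in both duplicate plates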;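 also: TRPC4 counter screen for TRPC6 hits run under conditions tuned for TRPC6 not TRPC4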
TRPC6 block conf – confirmation of mouse TRPC6 inhibitors | shares compounds with TRPC6 inh | HEK293-TRPC6, membrane potential dye, ACh-evoked depolarization | inhibition, % at 10 µM | actives 43% (n = 3,300) | AID 488960;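 active = fluorescence ratio falls more than 5 SD below the full-stimulation control mean, in both duplicate runs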;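 also: integrated fluorescence ratio of peak minus minimum over baseline after agonist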
TRPC6 act confirm – confirmation of mouse TRPC6 activators; HEK293-TRPC6 membrane potential dye fluorescence, FDSS; shares compounds with TRPC6 inh; activation, % at 10 µM; AID 488961; actives 11% (n = 2,800);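 active = ratio signal rise beyond 5 SD above unstimulated control wells' mean, seen in both duplicate runs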;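 also: plate controls were buffer EC0 wells for no effect and acetylcholine ECmax response for full effect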
Numbers without * were called inactive; i = inactive; nt = no result given.

SMILES	TRPC4 block	TRPC6 activator	TRPC4 PAM	TRPC6 inh	TRPC4 act	HEK293 MPD ctr-2	HEK293 MPD ctr 2-2	TRPC4 ctr mod	TRPC4 ctr inh 2	TRPC6 block conf	TRPC6 act confirm	others
Cc1cccc(-n2nc(C(=O)c3ccco3)cc(-c3nc4ccccc4[nH]3)c2=N)c1	i	i	i	-5.4*	i	i	i	20%*	45%*	i	i
O=c1c2c3c(sc2nc(N2CCNCC2)n1-c1cccc(Cl)c1)CCCCC3	i	i	i	-7.2*	i	nt	nt	nt	nt	60%*	i	TRPC4 spec 2=60%*;TRPC4 spec=i;HEK293 MPD ctr 2-1=i;HEK293 MPD ctr-1=i
COc1nc(N(C)S(=O)(=O)c2ccc(C)cc2)nc(C)c1Br	i	i	i	i	i	nt	nt	nt	nt	nt	nt
COc1ccc(C2C(C(=O)N3CCN(C)CC3)c3cc(OC)c(OC)cc3C(=O)N2C)cc1 (stereo not drawn)	i	i	i	i	i	nt	nt	nt	nt	nt	nt
O=C(NS(=O)(=O)Nc1ccc(Cl)cc1)c1c[nH]c2ccccc12	i	i	i	i	i	nt	nt	nt	nt	nt	nt
C/C=C/C(=O)OCC(=O)Nc1ccc(SC(F)F)cc1	i	i	i	i	i	nt	nt	nt	nt	nt	nt
Cc1c(Br)c([N+](=O)[O-])nn1C(C)C(=O)N1CCc2ccccc2C1 (stereo not drawn)	i	i	i	-6*	i	i	93%*	19%*	i	80%*	i
CC(=O)Nc1ccc(S(=O)(=O)Nc2ccn(Cc3ccccc3Cl)n2)cc1	i	i	i	i	i	nt	nt	nt	nt	nt	nt
COCCSc1nc(N)c2c3c(sc2n1)CN(C)CC3	i	i	i	-9.4*	i	-148%*	i	-29%*	30%*	i	i
COc1ccc(S(=O)(=O)N2CCCCCC2)cc1C(=O)NCCOc1ccc(C)cc1	i	i	i	-5.5*	i	172%*	i	27%*	i	i	nt
Cc1ccc2nc3c(cc(C(=O)NCCc4ccccc4)c(=N)n3CCCN3CCOCC3)c(=O)n2c1	i	i	i	-6*	i	i	i	i	54%*	i	i
CCCCNC(=O)CCn1nc(-c2ccccc2)c2ccccc2c1=O	i	i	i	-7.9*	i	nt	nt	nt	nt	i	nt	TRPC4 spec 2=i;TRPC4 spec=7.5%*;HEK293 MPD ctr 2-1=i;HEK293 MPD ctr-1=5.7%*
CN(C)C(=O)C[n+]1cccc(/C=N/O)c1	i	i	i	i	i	nt	nt	nt	nt	nt	nt
Cc1c(OCC(=O)NCCCN2CCCC2=O)ccc2c3c(c(=O)oc12)CCCC3	i	i	i	i	i	nt	nt	nt	nt	nt	nt
COc1ccc(S(=O)(=O)N2CCC(C(=O)Nc3ccc(S(=O)(=O)N4CCCC4)cc3)CC2)cc1OC	i	i	i	-5.4*	i	i	i	i	i	i	i
O=C(N/N=C/c1ccncc1)c1cccc(S(=O)(=O)Nc2ccc(Cl)cc2)c1	i	i	i	i	i	nt	nt	nt	nt	nt	nt
C=CCn1c(/N=C/c2ccc(N(C)C)cc2)nc2ccccc21	i	22*	10*	-6.6*	86*	890%*	i	68%*	76%*	82%*	262%*
O=C(COC(=O)c1cc(S(=O)(=O)N2CCOCC2)ccc1F)NCc1ccco1	i	i	i	-6.2*	i	i	i	i	i	i	i
Cc1noc(C)c1CSc1ccccc1C(=O)N1CCN(c2ccccc2)CC1	i	i	i	-6.9*	i	nt	nt	nt	nt	i	nt	TRPC4 spec 2=i;TRPC4 spec=16%*;HEK293 MPD ctr 2-1=i;HEK293 MPD ctr-1=8.9%*
CN(C)CCNc1nc2c(c(=O)[nH]c(=O)n2C)n1CC(O)COc1ccc(Cl)cc1 (stereo not drawn)	i	i	i	i	i	nt	nt	nt	nt	nt	nt
CCCCNC(=O)CCC(=O)Nc1ccc2nc(N3CCCCC3)cc(C)c2c1	i	i	i	i	i	nt	nt	nt	nt	nt	nt
COc1ccc(OC)c(Cc2nnc(CCC(=O)NC3CCCCC3)o2)c1	i	i	i	i	i	nt	nt	nt	nt	nt	nt
CC(=O)c1ccc(N2CCN(C(=O)CCS(=O)(=O)c3ccc4c(c3)CCN4C(C)=O)CC2)cc1	i	i	i	i	i	nt	nt	nt	nt	nt	nt
CCCC[n+]1c2ccccc2cc2ccccc21	-5*	i	i	-6.3*	i	-170%*	i	-100%*	74%*	56%*	i
Cn1c2c(c(=O)n(C)c1=O)C(C(F)(F)F)(C(F)(F)F)N=C(c1ccc(Cl)cc1)N2	i	i	i	-7.9*	i	nt	nt	nt	nt	101%*	i	TRPC4 spec 2=76%*;TRPC4 spec=20%*;HEK293 MPD ctr 2-1=i;HEK293 MPD ctr-1=11%*
C=CCc1cc(C)ccc1OCCn1ccnc1	i	i	i	i	i	nt	nt	nt	nt	nt	nt
COCCCn1c(=N)c(C(=O)NCC2CCCO2)cc2c(=O)n3cccc(C)c3nc21 (stereo not drawn)	i	i	i	-6.4*	i	146%*	80%*	20%*	28%*	40%*	i
O=C(N/N=C\c1ccc(Br)o1)C1COc2ccccc2O1 (stereo not drawn)	i	i	i	i	i	nt	nt	nt	nt	nt	nt
COc1ccc(C(=O)c2c3ccc(C(F)(F)F)cc3[n+]([O-])n2CCCN)cc1	i	i	i	-5.7*	i	i	i	-9.5%*	47%*	48%*	i
CC(Nc1ccc(Cl)cc1)c1cc(Cl)ccc1O (stereo not drawn)	i	i	i	i	i	nt	nt	nt	nt	nt	nt
